This passage reports cytotoxicity results from ChEMBL document CHEMBL4513216, “Probing the Open Global Health Chemical Diversity Library for Multistage-Active Starting Points for Next-Generation Antimalarials” (ACS Infect Dis, 2020).

Structures are written as SMILES.

The series is described as follows: Toxicity liver stage against HepG2, at 10uM. The class given is cell-based. Set-up: test concentration 10 uM, cell line HepG2-A16-CD81EGFP. Conditions: human, HepG2-A16-CD81EGFP cells; read-out: INHIBITION
In a few lines: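 Uninfected HepG2-A16-CD81EGFP cells, 3 × 10^3 per well, 1536-well, plated on prespotted compound at 10 μM final, parasite-free screening media added to match infected plates; puromycin 10 μM positive, DMSO 0.5% negative; run in parallel with 48 h PbLuc assay at 37 °C, 5% CO2; viability by CellTiter-Glo luminescence, normalized to controls.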
Regarding `CC(C1CCN(Cc2c(Cl)cncc2Cl)CC1)N1CCN(C)CC1` (centres undefined), the cytotoxicity at 10 µM is -12.2%.

As for `COc1cccc2c1OCC(C(=O)NCCc1nnc(C)s1)C2` (centres undefined), the cytotoxicity at 10 µM was -42.1%.

`Cn1ccc(-c2cc(C(=O)N3CCC(O)CC3)c3ccccn23)n1`: the cytotoxicity at 10 µM is -98.3%.

In the case of `COCC(=O)N1CCc2c(CNS(C)(=O)=O)n[nH]c2C1`, the cytotoxicity at 10 µM was 4.32%.

For `Cc1cnn(C2CN(Cc3nc4cc(Cl)ccc4n3C)C2)c1`, the cytotoxicity at 10 µM is -1.16%.

For `O=C(c1ccccc1)N1CCN(CC2CCOc3ccccc3C2)CC1` (centres undefined), the cytotoxicity at 10 µM is -0.966%.

For `CC(C)n1nnc2c(sc3nc(N4CCOCC4)c4c(c32)CCC4)c1=O`, the cytotoxicity at 10 µM turned out to be 3.26%.

As for `O=C(NC1CCCCC1)N1CCc2onc(COc3cccnc3)c2C1`, the cytotoxicity at 10 µM is -69.9%.

As to `Cc1nc(CN2C(=O)C[C@H]3[C@H]2CCN3C2CCOC2)cs1` (some centres undefined), the cytotoxicity at 10 µM was -139%.

For the compound `CC1CCN(C(=O)C2CCN(c3ccc(Cl)cc3C#N)CC2)CC1`, the cytotoxicity at 10 µM was determined as 11.8%.

Regarding `c1ccc2oc(CCCN3CCOC(Cn4cncn4)C3)nc2c1` (centres undefined), the cytotoxicity at 10 µM was 1.52%.

For `Cc1cnn(CC2CCCCN2C(=O)Cc2c(C)noc2C)c1` (centres undefined), the cytotoxicity at 10 µM is -0.807%.

`Cc1csc2ncc(-c3ccnc(NC4CCOCC4)n3)c(=O)n12`: the cytotoxicity at 10 µM is -4.36%.

Turning to `CC(O)c1cccc(Nc2nc(NCCO)c3ccccc3n2)c1` (centres undefined), the cytotoxicity at 10 µM turned out to be 18.4%.

In the case of `CCCNC(=O)COc1cc(C)c2c(C)nn(-c3ccccc3)c2n1`, the cytotoxicity at 10 µM was -0.295%.

For `CNC(=O)[C@@H]1[C@@H](c2ccccc2)CN2CCN(Cc3cccs3)C[C@H]12`, the cytotoxicity at 10 µM was 11%.

Take `CN1C[C@@H](C(=O)NC2CC2)[C@@]2(COc3ccc(F)cc3C2=O)C1`: the cytotoxicity at 10 µM was -26.5%.

Regarding `COc1ccccc1OCCC(=O)NC1CCc2nc(C)cn2C1` (centres undefined), the cytotoxicity at 10 µM is -7.05%.

Turning to `O=C(c1ccc(S(=O)(=O)N2CCSCC2)cc1)N1CCC(O)C1` (centres undefined), the cytotoxicity at 10 µM stood at 4.91%.

In the case of `CN1CCOC(CNCc2csc(C3CCCCC3)n2)C1` (centres undefined), the cytotoxicity at 10 µM was -8.57%.

As to `CCN1CCOCC2(CCCN(C(=O)c3cnccn3)C2)C1` (centres undefined), the cytotoxicity at 10 µM was determined as 6.21%.

Turning to `CC(C)(C)Cc1noc2ncc(C(=O)N3CCCSCC3)cc12`, the cytotoxicity at 10 µM was -20.5%.

With `CC(C)=CCN1CCN(C(=O)COc2ccccc2)[C@H]2CS(=O)(=O)C[C@H]21`, the cytotoxicity at 10 µM is -1.64%.

Turning to `O=C(CCn1cncn1)N1CCCC1c1noc(C2CC2)n1` (centres undefined), the cytotoxicity at 10 µM was -23.3%.

For the compound `CN(Cc1cnn(C)c1)C(=O)NCc1ccc2c(c1)OCCO2`, the cytotoxicity at 10 µM is -8.01%.

As to `O=C(c1cc(-c2cn[nH]c2)nc2ccc(F)cc12)N1CCSCC1`, the cytotoxicity at 10 µM was -0.0178%.

In the case of `Cn1nc(C#N)c2c1CN(C(=O)c1cccnc1)CCC2`, the cytotoxicity at 10 µM was found to be 2.22%.

`CCC(C)(NCc1cccc(NC(C)=O)c1)c1nc(C)cs1` (centres undefined): the cytotoxicity at 10 µM was -2.27%.

Take `Cc1nc(CN2CCCC(NCCOCC(F)(F)F)C2)no1` (centres undefined): the cytotoxicity at 10 µM was -11.1%.

For `Cc1ccc(C(=O)NCc2cccnc2N(C)C)o1`, the cytotoxicity at 10 µM was -6.86%.

Consider `O=C(CC1CC1)N1Cc2nccn2CC(Cn2ncccc2=O)C1` (centres undefined), for which the cytotoxicity at 10 µM was determined as 7.04%.

For `CCc1nc(CCNC(=O)Nc2ccc(C(=O)NC)cc2C)cs1`, the cytotoxicity at 10 µM is 27.7%.

Regarding `Cc1cc(C(=O)N2C[C@@H]3CC[C@H]2CN(Cc2ccccn2)C3)nc(C)n1`, the cytotoxicity at 10 µM was found to be 2.36%.

Regarding `CN(C)CC1(O)CCCN(Cc2ccccc2OCC(=O)N(C)C)C1` (centres undefined), the cytotoxicity at 10 µM is -1.21%.

As for `OCc1cn([C@@H]2c3ccccc3C3(CCNCC3)[C@H]2O)nn1`, the cytotoxicity at 10 µM is -3.45%.

Turning to `Cc1cnn(CCNCc2csc(COc3ccccc3)n2)c1`, the cytotoxicity at 10 µM came out at 1.77%.

As for `CS(=O)(=O)N1CCCN(C(=O)c2ccc(Cn3ccccc3=O)o2)CC1`, the cytotoxicity at 10 µM was -3.41%.

Take `Cc1ccc(C(C)NC(=O)CNCCn2cccn2)cc1C` (centres undefined): the cytotoxicity at 10 µM was -6.63%.

For the compound `CN(C)c1ncccc1CNS(=O)(=O)c1cc(F)cc(F)c1`, the cytotoxicity at 10 µM is -14%.
